In ChEMBL document CHEMBL1123956, “Nitrosoureido nucleosides as potential inhibitors of nucleotide biosynthesis” (J Med Chem, 1988):
Where “and” joins values, the source holds several entries; their conditions need not be identical. Identical values can stand only once.

Assays:
HEp-2 = assay: Inhibition of colony formation of H.Ep-2 cells; type: functional, cell-based; conditions: Homo sapiens, read-out: I50
Outline: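 H.Ep.-2 cells exposed to drug over a 12-day period. Colony formation was scored against untreated controls, and I50 was taken as the concentration giving 50% inhibition.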

[1] = (§1) Half life was measured at pH 7; type: ADME
Outline: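 Stability in pH 7 buffer, followed by HPLC; reported as half-life. The method is taken from an earlier paper.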

L1210 [2] = assay: Inhibition of proliferation of L1210 cells; type: functional, cell-based; conditions: Mus musculus, read-out: I50
Outline: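 L1210 cells in suspension culture with drug for 48 h. I50 was the concentration giving 50% inhibition of proliferation relative to controls.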

Mus musculus [3] = assay: Percent increase in life span of p388 leukemia induced mice was determined at a dose of 100 mg/kg upon ip administration on days 1-5; type: functional; conditions: route intraperitoneal
Outline: (§2)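 Mice implanted with 10⁶ P388 leukemia cells were dosed intraperitoneally once daily on days 1-5 after implant. Activity is expressed as % increase in life span, and 30-day survivors were recorded.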

Mus musculus [4] = assay: Percent increase in life span of p388 leukemia induced mice was determined at a dose of 200 mg/kg upon ip administration on days 1-5; type: functional; conditions: route intraperitoneal; outline: as §2
L1210 [5] = assay: Size distribution of cells (concuM); type: functional, Mus musculus
Outline: (§3)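 L1210 suspension cultures with agent for 30 min or 18 h, then a 4-h labelling period. Size distribution was measured on a Model ZH Coulter Counter. The value is the instrument setting at the peak of cell size; higher settings mean larger cells.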

Mus musculus [6] = assay: Percent increase in life span of p388 leukemia induced mice was determined at a dose of 25 mg/kg upon ip administration on days 1-5; type: functional; conditions: route intraperitoneal; outline: as §2
L1210 [7] = assay: percent synthesis of protein in L1210 cells when incubated with the compound for 18 hr uusing [3H]-L-Leu as radioligand; type: functional, Mus musculus
Outline: (§4)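 Protein synthesis in L1210 suspension cultures preincubated with agent for 30 min or 18 h. [4,5-3H]-L-leucine was then added, and incorporation into protein was sampled hourly over 4 h. Values are 4-h incorporation as % of untreated control.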

L1210 [8] = assay: percent synthesis of RNA in L1210 cells when incubated with compound for 18 h using […] as radioligand; type: functional, Mus musculus
Outline: (§5)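 RNA synthesis in L1210 suspension cultures preincubated with agent for 30 min or 18 h. [5-3H]Urd was then added, and incorporation into RNA was sampled hourly over 4 h. Values are 4-h incorporation as % of untreated control.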

L1210 [9] = assay: percent synthesis of RNA in L1210 cells when incubated with compound for 30 min using […] as radioligand; type: functional, Mus musculus; outline: as §5
L1210 [10] = assay: percent synthesis of protein in L1210 cells when incubated with the compound for 18 hr using [3H]-L-Leu as radioligand; type: functional, Mus musculus; outline: as §4
L1210 [11] = assay: percent synthesis of DNA in L1210 cells when incubated with the compound for 30 min using […] as radioligand; type: functional, Mus musculus
Outline: (§6)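 DNA synthesis in L1210 suspension cultures preincubated with agent for 30 min or 18 h. [3H]dThd was then added to the medium, and incorporation into DNA was sampled at 1-h intervals over 4 h. Values are for the 4-h labelling period, as % of untreated control.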

L1210 [12] = assay: Number of cells present measured with the Coulter counter; type: functional, Mus musculus
Outline: (§7)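 L1210 suspension cultures with agent for 30 min or 18 h, then a further 4 h with radiolabelled precursor. Cells were counted by Coulter counter and expressed as R, the count relative to the initial cell number (R = 1.0). R < 1.0 means a fall below the starting number; R > 1.0 means proliferation.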

L1210 [13] = assay: Size distribution of cells; type: functional, Mus musculus; outline: as §3
L1210 [14] = assay: percent synthesis of DNA in L1210 cells when incubated with the compound for 18 h using […] as radioligand; type: functional, Mus musculus; outline: as §6
L1210 [15] = assay: percent synthesis of protein in L1210 cells when incubated with the compound for 30 min using [3H]L-Leu as radioligand; type: functional, Mus musculus; outline: as §4
L1210 [16] = assay: Number of cells present measured with the Coulter counter(concuM); type: functional, Mus musculus; outline: as §7
L1210 [17] = assay: percent synthesis of RNA in L1210 cells when incubated with compound for 18 h using […] as radioligand (conc umol); type: functional, Mus musculus; outline: as §5
[18] = as §1; type: ADME; remark: listed apart in the source
Outline: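 Stability in pH 7 buffer, with decomposition followed by HPLC and the half-life taken from it.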

L1210 [19] = assay: Number of cells present measured with the Coulter counter at 25 uM conc.; type: functional, Mus musculus; outline: as §7
L1210 [20] = assay: percent synthesis of RNA in L1210 cells when incubated with compound for 30 min using [3H]dThd as radioligand at 25 uM conc.; type: functional, Mus musculus; conditions: in the assay text read “[5-3H]Urd” for “[3H]dThd”; outline: as §5
L1210 [21] = assay: percent synthesis of RNA in L1210 cells when incubated with compound for 18 hr using […] as radioligand at 50 uM conc.; type: functional, Mus musculus; outline: as §5
L1210 [22] = assay: percent synthesis of DNA in L1210 cells when incubated with the compound for 30 min using […] as radioligand at 50 uM conc.; type: functional, Mus musculus; outline: as §6
L1210 [23] = assay: percent synthesis of protein in L1210 cells when incubated with the compound for 18 hr using [3H]-L-Leu as radioligand at 25 uM conc.; type: functional, Mus musculus; outline: as §4
L1210 [24] = assay: percent synthesis of RNA in L1210 cells when incubated with compound for 30 min using [3H]dThd as radioligand at 50 uM conc.; type: functional, Mus musculus; conditions: in the assay text read “[5-3H]Urd” for “[3H]dThd”; outline: as §5
L1210 [25] = assay: percent synthesis of DNA in L1210 cells when incubated with the compound for 30 min using […] as radioligand at 25 uM conc.; type: functional, Mus musculus; outline: as §6
L1210 [26] = assay: percent synthesis of RNA in L1210 cells when incubated with compound for 30 min using […] as radioligand at 10 uM conc.; type: functional, Mus musculus; outline: as §5
L1210 [27] = assay: Size distribution of cells at 50 uM conc.; type: functional, Mus musculus; outline: as §3
L1210 [28] = assay: percent synthesis of protein in L1210 cells when incubated with the compound for 18 hr using [3H]-L-Leu as radioligand at 50 uM conc.; type: functional, Mus musculus; outline: as §4
L1210 [29] = assay: Number of cells present measured with the Coulter counter at 10 uM conc.; type: functional, Mus musculus; outline: as §7
L1210 [30] = assay: Number of cells present measured with the Coulter counter at 50 uM conc.; type: functional, Mus musculus; outline: as §7
L1210 [31] = assay: percent synthesis of DNA in L1210 cells when incubated with the compound for 30 min using […] as radioligand at 10 uM conc.; type: functional, Mus musculus; outline: as §6
L1210 [32] = assay: Size distribution of cells at 25 uM conc.; type: functional, Mus musculus; outline: as §3
L1210 [33] = assay: percent synthesis of DNA in L1210 cells when incubated with the compound for 18 hr using […] as radioligand at 25 uM conc.; type: functional, Mus musculus; outline: as §6
L1210 [34] = assay: percent synthesis of protein in L1210 cells when incubated with the compound for 18 hr using [3H]-L-Leu as radioligand at 10 uM conc.; type: functional, Mus musculus; outline: as §4
L1210 [35] = assay: percent synthesis of protein in L1210 cells when incubated with the compound for 30 min using [3H]L-Leu as radioligand at 50 uM conc.; type: functional, Mus musculus; outline: as §4
L1210 [36] = assay: percent synthesis of DNA in L1210 cells when incubated with the compound for 18 h using [3H]dUrd as radioligand at 10 uM conc.; type: functional, Mus musculus; conditions: in the assay text read “[3H]dThd” for “[3H]dUrd”; outline: as §6
L1210 [37] = assay: Size distribution of cells at 10 uM conc.; type: functional, Mus musculus; outline: as §3
L1210 [38] = assay: percent synthesis of DNA in L1210 cells when incubated with the compound for 18 h using […] as radioligand at 50 uM conc.; type: functional, Mus musculus; outline: as §6
L1210 [39] = assay: percent synthesis of RNA in L1210 cells when incubated with compound for 18 hr using […] as radioligand at 25 uM conc.; type: functional, Mus musculus; outline: as §5
L1210 [40] = assay: percent synthesis of protein in L1210 cells when incubated with the compound for 30 min using [3H]L-Leu as radioligand at 25 uM conc.; type: functional, Mus musculus; outline: as §4
L1210 [41] = assay: percent synthesis of RNA in L1210 cells when incubated with compound for 18 h using […] as radioligand at 10 uM conc.; type: functional, Mus musculus; outline: as §5
L1210 [42] = assay: percent synthesis of protein in L1210 cells when incubated with the compound for 30 min using [3H]L-Leu as radioligand at 10 uM conc.; type: functional, Mus musculus; outline: as §4

CN(N=O)C(=O)Nc1ccc(NC(=O)C2OC(n3ccc(=O)[nH]c3=O)C(O)C2O)cc1 (stereo not drawn)
IC50 (HEp-2): 33 µM
half-life [1]: 2 h
IC50 (L1210 [2]): > 90 µM
ILS at 100 mg/kg (Mus musculus [3]): 56%

Cc1cn(C2CC(O)C(C(=O)NCCN(N=O)C(=O)Nc3ccccc3)O2)c(=O)[nH]c1=O (stereo not drawn)
IC50 (HEp-2): 90 µM
half-life [1]: 0.7 h
IC50 (L1210 [2]): > 90 µM
ILS at 200 mg/kg (Mus musculus [4]): 14%

O=NN(CCCl)C(=O)NCC1OC(n2ccc(=O)[nH]c2=O)CC1O (stereo not drawn)
Cell size (L1210 [5]): 67.5 and 65 and 82.5
ILS at 25 mg/kg (Mus musculus [6]): 191%
Control (L1210 [7]): 658%
Control (L1210 [8]): 554% and 276%
Control (L1210 [9]): 87% and 79% and 80%
IC50 (HEp-2): 14 µM
half-life [1]: 4 h
Control (L1210 [10]): 474% and 254%
Control (L1210 [11]): 98% and 103% and 100%
IC50 (L1210 [2]): 12 µM
Cell no (L1210 [12]): 1.06 and 1.08 and 1.09 and 0.77 and 0.99
Cell size (L1210 [13]): 60 and 82.5 and 75
Control (L1210 [14]): 189% and 192% and 152%
Control (L1210 [15]): 96% and 92% and 95%
Cell no (L1210 [16]): 0.54
Control (L1210 [17]): 455%

O=NN(C(=O)NC1CCCCC1)C1CCCCC1
T1/2 [18]: 0.875 h

Cc1cn(C2CC(O)C(CNC(=O)N(CCCl)N=O)O2)c(=O)[nH]c1=O (stereo not drawn)
ILS at 25 mg/kg (Mus musculus [6]): 135%
Cell no (L1210 [19]): 1.08 and 0.92
Control (L1210 [20]): 88%
Control (L1210 [21]): 539%
Control (L1210 [22]): 85%
Control (L1210 [23]): 455%
Control (L1210 [24]): 87%
Control (L1210 [25]): 98%
Control (L1210 [26]): 85%
Cell size (L1210 [27]): 55 and 85
IC50 (HEp-2): 10 µM
half-life [1]: 6 h
Control (L1210 [28]): 597%
Cell no (L1210 [29]): 1.08 and 1.21
Cell no (L1210 [30]): 1.06 and 0.64
IC50 (L1210 [2]): 5 µM
Control (L1210 [31]): 108%
Cell size (L1210 [32]): 57.5 and 80
Control (L1210 [33]): 171%
Control (L1210 [34]): 257%
Control (L1210 [35]): 111%
Control (L1210 [36]): 145%
Cell size (L1210 [37]): 60 and 80
Control (L1210 [38]): 147%
Control (L1210 [39]): 374%
Control (L1210 [40]): 99%
Control (L1210 [41]): 217%
Control (L1210 [42]): 83%
